Assay results from ChEMBL document CHEMBL4265871, “Novel alkylated azoles as potent antifungals” (Eur J Med Chem, 2017).
Values after ≈ are worked out from the molar mass of the structure shown. Active and inactive are the calls of the source. No cut-off for these calls is given here.

Experiments:
Candida albicans [1] = assay: Antifungal activity against Candida albicans ATCC 10231 incubated for 48 hrs by modified CLSI M27-A3 protocol based method; type: functional; details: ATCC 10231, 48 h, read-out: MIC100
Outline: (§1)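 For C. albicans ATCC 10231, C. krusei ATCC 6258 and C. parapsilosis ATCC 22019, MIC-0 was read, meaning complete growth inhibition. For azole controls, MIC-2 (50% growth inhibition) was reported instead. Caspofungin and voriconazole were tested here; other controls came from earlier work.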

Candida albicans [2] = assay: Antifungal activity against Candida albicans ATCC 64124 incubated for 48 hrs by modified CLSI M27-A3 protocol based method; type: functional; details: ATCC 64124, 48 h
Candida albicans [3] = assay: Antifungal activity against ITC and FLC-resistant Candida albicans ATCC MYA-90819 incubated for 48 hrs by modified CLSI M27-A3 protocol based method; type: functional; details: ATCC MYA-90819, 48 h
Pichia kudriavzevii = assay: Antifungal activity against Candida krusei ATCC 6258 incubated for 48 hrs by modified CLSI M27-A3 protocol based method; type: functional; details: ATCC 6258, 48 h, read-out: MIC100; outline: as §1
Aspergillus terreus = assay: Antifungal activity against Aspergillus terreus ATCC MYA-3633 incubated for 48 hrs by CLSI M38-A2 protocol based method; type: functional; details: ATCC MYA-3633, 48 h, read-out: MIC100
Candida albicans [4] = assay: Fungistatic activity against Candida albicans ATCC 10231 at 0.5 times MIC incubated for 3 to 12 hrs by time kill assay; type: functional, organism-based
Candida albicans [5] = assay: Effect on growth of Candida albicans ATCC 10231 assessed as increase in microbial growth at 0.5 times MIC incubated for 24 hrs by time kill assay; type: functional
Candida albicans [6] = assay: Fungistatic activity against Candida albicans ATCC 10231 at 1 times MIC incubated for 3 to 12 hrs by time kill assay; type: functional, organism-based
Candida albicans [7] = assay: Fungistatic activity against Candida albicans ATCC 10231 assessed as reduction in microbial growth at 1 times MIC incubated for 24 hrs by time kill assay; type: functional
Candida albicans [8] = assay: Fungicidal activity against Candida albicans ATCC 10231 assessed as reduction in microbial growth at 4 times MIC incubated for 9 hrs by time kill assay; type: functional
[9] = Toxicity in human A549 cells assessed as reduction in cell viability incubated for 24 hrs by resazurin dye based assay
Outline: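 Toxicity tested in the nucleated lines A549 and BEAS-2B to give EC50 values. Selectivity index is EC50 against the mammalian line divided by the MIC against a given fungal strain.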

Candida albicans [10] = assay: Induction of membrane permeabilization in Candida albicans ATCC 10231 at 1 to 4 times MIC incubated for 1 hr by propidium iodide staining based fluorescence microscopy; type: functional, organism-based
Outline: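 C. albicans ATCC 10231 treated at 1× and 4× MIC and stained with propidium iodide, a membrane-impermeant dye, to detect membrane damage. Untreated cells, FLC (7.8 µg/mL) and KANB (C14) (7.8 µg/mL) serve as comparators.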

[11] = Hemolytic activity in mouse erythrocytes assessed as hemolysis level at 3.9 ug/ml incubated for 1 hr at 37 degC; type: ADME, cell-based, Erythrocyte; details: read-out: Activity
Outline: (§2)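 Mouse erythrocytes incubated 1 h at 37 °C with test agents over 1.95 to 125 µg/mL. Percent lysis is read for each concentration.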

[12] = Hemolytic activity in mouse erythrocytes assessed as hemolysis level at 31.3 ug/ml incubated for 1 hr at 37 degC; type: ADME, cell-based, Erythrocyte; details: read-out: Activity; outline: as §2
[13] = Selectivity index, ratio of EC50 for toxicity in human A549 cells to MIC100 for antifungal activity against Candida albicans ATCC 10231; type: cell-based; details: read-out: Selectivity Index
Outline: (§3)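 Selectivity index is the EC50 against the mammalian line (A549 or BEAS-2B) divided by the MIC against the given fungal strain.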

[14] = Selectivity index, ratio of EC50 for toxicity in human A549 cells to MIC50 for antifungal activity against ITC and FLC-susceptible Candida albicans ATCC MYA-2876; type: cell-based; details: read-out: Selectivity Index; outline: as §3
[15] = Selectivity index, ratio of EC50 for toxicity in human BEAS2B cells to MIC50 for antifungal activity against ITC and FLC-susceptible Candida albicans ATCC MYA-2310; type: cell-based; details: BEAS-2B cells, read-out: Selectivity Index
Outline: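 Ratio of the compound's EC50 against BEAS-2B cells to its MIC against the named C. albicans strain. […] For C. albicans strains other than ATCC 10231, trailing growth meant MIC-2 was taken, meaning 50% growth inhibition.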

[16] = Selectivity index, ratio of EC50 for toxicity in human BEAS2B cells to MIC50 for antifungal activity against ITC and FLC-resistant Candida albicans ATCC MYA-1003; type: cell-based; details: BEAS-2B cells, read-out: Selectivity Index; outline: as §3
[17] = Selectivity index, ratio of EC50 for toxicity in human BEAS2B cells to MIC50 for antifungal activity against Candida glabrata ATCC 2001; type: cell-based; details: BEAS-2B cells, read-out: Selectivity Index; outline: as §3
[18] = Selectivity index, ratio of […] for toxicity in human BEAS2B cells to MIC50 for antifungal activity against Aspergillus flavus ATCC MYA-3631; type: cell-based; details: BEAS-2B cells, read-out: Selectivity Index
[19] = Selectivity index, ratio of […] for toxicity in human A549 cells to MIC50 for antifungal activity against Aspergillus terreus ATCC MYA-3633; type: cell-based; details: read-out: Selectivity Index
Candida albicans [20] = assay: Antifungal activity against Candida albicans ATCC 10231 at 0.5 to 4 times MIC incubated for 3 to 24 hrs by time kill assay
Candida albicans [21] = assay: Antifungal carryover activity against Candida albicans ATCC 10231 assessed as 25% reduction in colony counts at 0.5 to 4 times MIC
[22] = Selectivity index, ratio of EC50 for toxicity in human BEAS2B cells to MIC50 for antifungal activity against Candida krusei ATCC 6258; details: BEAS-2B cells
A549 = assay: Toxicity in human A549 cells assessed as cell viability at 15.6 ug/ml incubated for 24 hrs by resazurin dye based assay; details: a549, 24 h
BEAS-2B = assay: Toxicity in human BEAS2B cells assessed as cell viability at 15.6 ug/ml incubated for 24 hrs by resazurin dye based assay
Candida albicans [23] = assay: Effect on sterol composition in Candida albicans ATCC 64124 assessed as unknown sterol level at 1.95 ug/mL incubated for 10 mins by LC-MS analysis (reference value: 2.67 to 6.98%)
Candida albicans [24] = assay: Effect on sterol composition in Candida albicans ATCC 10231 assessed as unknown sterol level at 0.125 ug/mL incubated for 10 mins by GC-MS analysis (reference value: 1.88 to 2.78%)
Candida albicans [25] = assay: Effect on sterol composition in Candida albicans ATCC 10231 assessed as 14-alpha-methyl-ergosta-8,24(28)dien-3beta,6alpha-diol level at 0.125 ug/mL incubated for […] by GC-MS analysis

Structure (SMILES) | MIC (Candida albicans [1]) [µM] | MIC50 (Candida albicans [2]) [µM] | MIC50 (Candida albicans [3]) [µM] | MIC (Pichia kudriavzevii) [µM] | MIC (Aspergillus terreus) [µM] | Activity (Candida albicans [4]) | Activity (Candida albicans [5]) [log10CFU] | Activity (Candida albicans [6]) | Activity (Candida albicans [7]) [log10CFU] | EC50 at 24 h [9] [mg/L] | Activity (Candida albicans [10]) | hemolysis at 1 h, 3.9 ug/ml [11] [%] | hemolysis at 1 h, 31.3 ug/ml [12] [%] | selectivity ratio [13] | selectivity ratio [14] | selectivity ratio [15] | selectivity ratio [16] | selectivity ratio [17] | selectivity ratio [18] | selectivity ratio [19] | other results
CCCCCCC(O)(Cn1cncn1)c1ccc(F)cc1F (configuration not stated) | 6.3 (≈ 1.95 µg/mL) | 25.2 (≈ 7.8 µg/mL) | 6.3 (≈ 1.95 µg/mL) | 0.39 (≈ 0.121 µg/mL) | 25.2 (≈ 7.8 µg/mL) | Active | 1 | Active | 1 | 35 (≈ 113 µM) | inactive | 0 | 10.4 | 18 | 18 | 8 | 16 | 8 | 2 | 4 | Activity (Candida albicans [8]): >=2 log10CFU; Activity (Candida albicans [20]): Dose-dependent effect; Activity (Candida albicans [21]): inactive; selectivity ratio [22]: 261
CCCCCCC(O)(Cn1cncn1)c1ccc(Cl)cc1Cl (configuration not stated) | 0.7 (≈ 0.24 µg/mL) | 5.7 (≈ 1.95 µg/mL) | 5.7 (≈ 1.95 µg/mL) | 0.09 (≈ 0.0308 µg/mL) | 11.4 (≈ 3.9 µg/mL) | Active | 1 | Active | 0.25 | 20 (≈ 58.4 µM) | inactive | 0 | 92 | 83 | 21 | 14 | 29 | 14 | 7 | 5 | viability (A549): > 85%; viability (BEAS-2B): > 85%; Activity (Candida albicans [20]): Dose-dependent effect; Activity (Candida albicans [21]): inactive; selectivity ratio [22]: 933; Activity (Candida albicans [23]): 4.25 - 13.04%; Activity (Candida albicans [24]): 4.36 - 5.57%; Activity (Candida albicans [25]): 18.81%
